Here are results for 14 molecules from ChEMBL document CHEMBL1158567, “Azetidinone-isothiazolidinones: stereoselective synthesis and antibacterial evaluation of new monocyclic beta-lactams” (2010).

Format in all cases: functional
The subject of assay [1] is Streptococcus pneumoniae. In words: Antibacterial activity against Streptococcus pneumoniae ATCC 6305 after overnight incubation by broth microdilution method. The essentials: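 Broth microdilution MIC in cation-adjusted Mueller–Hinton broth supplemented with 5% horse serum. The inoculum was overnight agar colonies suspended in sterile saline to 0.5 McFarland turbidity. The screen cut-off was […]. Testing conditions were pH 7.4.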

Assay [2] relates to Moraxella catarrhalis. In words: Antibacterial activity against Moraxella catarrhalis ATCC 23246 after overnight incubation by broth microdilution method. The essentials:
(§1)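 MIC from a broth microdilution screen against ATCC reference strains, run in cation-adjusted Mueller–Hinton broth. Inocula were made from overnight agar cultures: colonies were suspended in sterile saline to a turbidity equal to a 0.5 McFarland standard. The screen's upper cut-off was […]. Testing conditions were pH 7.4.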
For orientation: In broth dilution the organism is exposed to a series of concentrations in liquid medium.

For assay [3], the system named is Staphylococcus aureus. In words: Antibacterial activity against Staphylococcus aureus ATCC 29213 after overnight incubation by broth microdilution method. The essentials:
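MIC from a broth microdilution screen in cation-adjusted Mueller–Hinton broth against the ATCC reference strain. The inoculum was colonies from overnight agar culture suspended in sterile saline to a 0.5 McFarland turbidity. The top concentration tested was […]. Testing conditions were pH 7.4.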

In assay [4] the test system is Escherichia coli. In words: Antibacterial activity against Escherichia coli ATCC 25922 after overnight incubation by broth microdilution method. The essentials:
as §1

The subject of assay [5] is Haemophilus influenzae. Put plainly: Antibacterial activity against Haemophilus influenzae ATCC 49247 after overnight incubation by broth microdilution method. The essentials: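 Broth microdilution MIC run in Haemophilus Test Medium (HTM). The inoculum was overnight agar colonies suspended in sterile saline to 0.5 McFarland turbidity. The upper cut-off was […]. Testing conditions were pH 7.4.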

The subject of assay [6] is Enterococcus faecalis. In words: Antibacterial activity against Enterococcus faecalis ATCC 29212 after overnight incubation by broth microdilution method. The essentials:
as §1

Structures are written as SMILES. Values after ≈ are worked out from the molar mass of the structure shown.

As to `CC1(C)SN([C@H](C(=O)OCc2ccccc2)c2ccccc2)C(=O)[C@@H]1N1C(=O)[C@@H](N2C(=O)c3ccccc3C2=O)[C@@H]1Cl`, the MIC in assay [1] was 8 µg/mL (≈ 13.2 µM); in assay [2], 64 µg/mL (≈ 106 µM); in assay [3] it was 32 µg/mL (≈ 53 µM); in assay [4] it was above 128 µg/mL; in assay [5] it was above 128 µg/mL; in assay [6], 16 µg/mL (≈ 26.5 µM).
In assay [2], `CC1(C)S[C@@H]2[C@H](N3C(=O)c4ccccc4C3=O)C(=O)N2[C@H]1C(=O)NCC(=O)OCc1ccccc1` displayed an MIC of 64 µg/mL (≈ 130 µM).
Still for that read-out and setting: the value for `CC(C)N1SC(C)(C)[C@@H](N2C(=O)[C@@H](N3C(=O)c4ccccc4C3=O)[C@@H]2Cl)C1=O` was 64 µg/mL (≈ 152 µM); that for `CC1(C)SN([C@H](C(=O)O)c2ccccc2)C(=O)[C@@H]1N1C(=O)[C@@H](N2C(=O)c3ccccc3C2=O)[C@@H]1Cl` was above 128 µg/mL.
As to `CC1(C)S[C@@H]2[C@H](NC(=O)[C@H](N)c3ccc(O)cc3)C(=O)N2[C@H]1C(=O)O` [AMOXICILLIN], the MIC was found to be 4 µg/mL (≈ 10.9 µM) in assay [1]; 0.5 µg/mL (≈ 1.37 µM) in assay [2]; 1 µg/mL (≈ 2.74 µM) in assay [3]; 0.5 µg/mL (≈ 1.37 µM) in assay [4]; 0.015 µg/mL (≈ 0.041 µM) in assay [5]; 4 µg/mL (≈ 10.9 µM) in assay [6].
On to `CC1(C)SN(CC(=O)OCc2ccccc2)C(=O)[C@@H]1N1C(=O)[C@@H](N2C(=O)c3ccccc3C2=O)[C@@H]1Cl`, for which the MIC in assay [1] is 64 µg/mL (≈ 121 µM); in assay [2] it was 32 µg/mL (≈ 60.6 µM); in assay [3], 64 µg/mL (≈ 121 µM); in assay [4], above 128 µg/mL; in assay [5] it was above 128 µg/mL; in assay [6] it was 32 µg/mL (≈ 60.6 µM).
In the case of `CC1(C)SN(Cc2ccccc2)C(=O)[C@@H]1N1C(=O)[C@@H](N2C(=O)c3ccccc3C2=O)[C@@H]1Cl`, the MIC was 64 µg/mL (≈ 136 µM) in assay [1]; 16 µg/mL (≈ 34 µM) in assay [2]; 128 µg/mL (≈ 272 µM) in assay [3]; above 128 µg/mL in assay [4]; above 128 µg/mL in assay [5]; 64 µg/mL (≈ 136 µM) in assay [6].
`C[C@@H](C(=O)O)N1SC(C)(C)[C@@H](N2C(=O)[C@@H](N3C(=O)c4ccccc4C3=O)[C@@H]2Cl)C1=O`: the MIC in assay [6] is above 128 µg/mL.
Molecule `C[C@H](NC(=O)[C@@H]1N2C(=O)[C@@H](N3C(=O)c4ccccc4C3=O)[C@H]2SC1(C)C)C(=O)OCc1ccccc1` came in with an MIC in assay [2] above 128 µg/mL.
`CC1(C)SN(CC(=O)O)C(=O)[C@@H]1N1C(=O)[C@@H](N2C(=O)c3ccccc3C2=O)[C@@H]1Cl` showed an MIC in assay [6] above 128 µg/mL.
For `C[C@@H](C(=O)OCc1ccccc1)N1SC(C)(C)[C@@H](N2C(=O)[C@@H](N3C(=O)c4ccccc4C3=O)[C@@H]2Cl)C1=O`, the MIC was 64 µg/mL (≈ 118 µM) in assay [1]; 32 µg/mL (≈ 59 µM) in assay [2]; 64 µg/mL (≈ 118 µM) in assay [3]; above 128 µg/mL in assay [4]; above 128 µg/mL in assay [5]; 64 µg/mL (≈ 118 µM) in assay [6].
`CC1(C)S[C@@H]2[C@H](N3C(=O)c4ccccc4C3=O)C(=O)N2[C@H]1C(=O)NCc1ccccc1` gave an MIC in assay [2] of 64 µg/mL (≈ 147 µM).
Still for that read-out and setting: then `CC1(C)S[C@@H]2[C@H](N3C(=O)c4ccccc4C3=O)C(=O)N2[C@H]1C(=O)N[C@H](C(=O)OCc1ccccc1)c1ccccc1`, with above 128 µg/mL; and `CC(C)NC(=O)[C@@H]1N2C(=O)[C@@H](N3C(=O)c4ccccc4C3=O)[C@H]2SC1(C)C`, with above 128 µg/mL.
